Measurements published in ChEMBL document CHEMBL1165943, “Design and synthesis of new anticancer pyrimidines with multiple-kinase inhibitory effect” (Bioorg Med Chem, 2010).

Assays:
Assay type in all cases: functional
NCI-H322M = assay: Cytotoxicity against human NCI-H322M cells assessed as cell growth at 10 uM; settings: Homo sapiens, NCI-H322M; read-out: Activity
Method in brief: (§1)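 Single-dose screen at 10 μM across the 60-cell-line panel. Cells grown in RPMI 1640 with 5% FBS and 2 mM L-glutamine, seeded at 5,000–40,000 cells/well according to doubling time, and treated 24 h later. Exposure lasted 48 h at 37 °C, 5% CO₂. Adherent cells were fixed with cold TCA, suspension cells were fixed settled, and both were stained with SRB and read at 515 nm. Growth % was recorded, with inhibition % = 100 − growth %.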

T47D = assay: Cytotoxicity against human T47D cells assessed as cell growth at 10 uM; settings: Homo sapiens, T47D; read-out: Activity; method in brief: as §1
HL-60(TB) = assay: Cytotoxicity against human HL-60(TB) cells assessed as cell growth at 10 uM; settings: Homo sapiens, HL-60; read-out: Activity
Method in brief: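 Single-concentration 10 µM screen of HL-60(TB) within the 60-line panel, grown in RPMI 1640 with 5% FBS. The drug from DMSO stock is incubated 48 h at 37 °C, settled cells are TCA-fixed and SRB-stained, and absorbance is read at 515 nm. Percent growth is reported, and inhibition % is taken as 100 minus growth %.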

NCI-H226 = assay: Cytotoxicity against human NCI-H226 cells assessed as cell growth at 10 uM; settings: Homo sapiens, NCI-H226; read-out: Activity; method in brief: as §1
IGROV-1 = assay: Cytotoxicity against human IGROV1 cells assessed as cell growth at 10 uM; settings: Homo sapiens, IGROV-1; read-out: Activity; method in brief: as §1
NCI-H23 = assay: Cytotoxicity against human NCI-H23 cells assessed as cell growth at 10 uM; settings: Homo sapiens, NCI-H23; read-out: Activity; method in brief: as §1
OVCAR-4 = assay: Cytotoxicity against human OVCAR4 cells assessed as cell growth at 10 uM; settings: Homo sapiens, OVCAR-4; read-out: Activity; method in brief: as §1
OVCAR-5 = assay: Cytotoxicity against human OVCAR5 cells assessed as cell growth at 10 uM; settings: Homo sapiens, OVCAR-5; read-out: Activity; method in brief: as §1
MDA-MB-231 = assay: Cytotoxicity against human MDA-MB-231 cells assessed as cell growth at 10 uM; settings: Homo sapiens, MDA-MB-231; read-out: Activity; method in brief: as §1
SF-268 = assay: Cytotoxicity against human SF268 cells assessed as cell growth at 10 uM; settings: Homo sapiens, SF-268; read-out: Activity; method in brief: as §1
M14 = assay: Cytotoxicity against human M14 cells assessed as cell growth at 10 uM; settings: Homo sapiens, M14; read-out: Activity; method in brief: as §1
HCT-15 = assay: Cytotoxicity against human HCT15 cells assessed as cell growth at 10 uM; settings: Homo sapiens, HCT-15; read-out: Activity
Method in brief: (§2)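 Single-concentration screen at 10 μM across the 60-cell-line panel (nine tissue types); growth percentage recorded per cell line, with inhibition taken as 100 minus growth percentage.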

OVCAR-3 = assay: Cytotoxicity against human OVCAR-3 cells assessed as cell growth at 10 uM; settings: Homo sapiens, OVCAR-3; read-out: Activity; method in brief: as §1
K562 = assay: Cytotoxicity against human K562 cells assessed as cell growth at 10 uM; settings: Homo sapiens, K562; read-out: Activity; method in brief: as §1
SK-MEL-28 = assay: Cytotoxicity against human SK-MEL-28 cells assessed as cell growth at 10 uM; settings: Homo sapiens, SK-MEL-28; read-out: Activity; method in brief: as §1
UO-31 = assay: Cytotoxicity against human UO31 cells assessed as cell growth at 10 uM; settings: Homo sapiens, UO-31; read-out: Activity; method in brief: as §1
ACHN = assay: Cytotoxicity against human ACHN cells assessed as cell growth at 10 uM; settings: Homo sapiens, ACHN; read-out: Activity; method in brief: as §2
HCT-116 = assay: Cytotoxicity against human HCT116 cells assessed as cell growth at 10 uM; settings: Homo sapiens, HCT-116; read-out: Activity; method in brief: as §2
SW-620 = assay: Cytotoxicity against human SW620 cells assessed as cell growth at 10 uM; settings: Homo sapiens, SW-620; read-out: Activity; method in brief: as §1
HOP-62 = assay: Cytotoxicity against human HOP62 cells assessed as cell growth at 10 uM; settings: Homo sapiens, HOP-62; read-out: Activity; method in brief: as §2
SF-295 = assay: Cytotoxicity against human SF295 cells assessed as cell growth at 10 uM; settings: Homo sapiens, SF-295; read-out: Activity; method in brief: as §1
DU-145 = assay: Cytotoxicity against human DU145 cells assessed as cell growth at 10 uM; settings: Homo sapiens, DU-145; read-out: Activity; method in brief: as §2
U-251 = assay: Cytotoxicity against human U251 cells assessed as cell growth at 10 uM; settings: Homo sapiens, U-251; read-out: Activity; method in brief: as §1
MDA-MB-468 = assay: Cytotoxicity against human MDA-MB-468 cells assessed as cell growth at 10 uM; settings: Homo sapiens, MDA-MB-468; read-out: Activity; method in brief: as §1
EKVX = assay: Cytotoxicity against human EKVX cells assessed as cell growth at 10 uM; settings: Homo sapiens, EKVX; read-out: Activity; method in brief: as §2
LOX IMVI = assay: Cytotoxicity against human LOXIMVI cells assessed as cell growth at 10 uM; settings: Homo sapiens, LOX IMVI; read-out: Activity; method in brief: as §1
COLO 205 = assay: Cytotoxicity against human COLO205 cells assessed as cell growth at 10 uM; settings: Homo sapiens, COLO 205; read-out: Activity; method in brief: as §2
UACC-62 = assay: Cytotoxicity against human UACC62 cells assessed as cell growth at 10 uM; settings: Homo sapiens, UACC-62; read-out: Activity; method in brief: as §1
PC-3 = assay: Cytotoxicity against human PC3 cells assessed as cell growth at 10 uM; settings: Homo sapiens, PC-3; read-out: Activity; method in brief: as §1
UACC-257 = assay: Cytotoxicity against human UACC257 cells assessed as cell growth at 10 uM; settings: Homo sapiens, UACC-257; read-out: Activity; method in brief: as §1
[1] = Growth inhibition of human NCI60 cells at 10 uM after 48 hrs by sulforhodamine B assay relative to control; settings: Homo sapiens, NCI60, 48 h; read-out: GI
Method in brief: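 Single 10 µM dose across the 60-line panel for 48 h, with the same culture, TCA fixation and SRB 515 nm read-out. Inhibition % = 100 − growth %, given as the mean over the 60 cell lines.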

OVCAR-8 = assay: Cytotoxicity against human OVCAR8 cells assessed as cell growth at 10 uM; settings: Homo sapiens, OVCAR-8; read-out: Activity; method in brief: as §1
SK-OV-3 = assay: Cytotoxicity against human SKOV3 cells assessed as cell growth at 10 uM; settings: Homo sapiens, SK-OV-3; read-out: Activity; method in brief: as §1
KM12 = assay: Cytotoxicity against human KM12 cells assessed as cell growth at 10 uM; settings: Homo sapiens, KM12; read-out: Activity; method in brief: as §1
SK-MEL-2 = assay: Cytotoxicity against human SK-MEL-2 cells assessed as cell growth at 10 uM; settings: Homo sapiens, SK-MEL-2; read-out: Activity; method in brief: as §1
HT-29 = assay: Cytotoxicity against human HT-29 cells assessed as cell growth at 10 uM; settings: Homo sapiens, HT-29; read-out: Activity; method in brief: as §2

Cc1ccc(Nc2nc(C)cc(-c3cccnc3)n2)c(C)c1
growth at 10 µM (NCI-H322M): 100%
growth at 10 µM (T47D): 87.1%
growth at 10 µM (HL-60(TB)): 98.5%
growth at 10 µM (NCI-H226): 94.8%
growth at 10 µM (IGROV-1): 90.4%
growth at 10 µM (NCI-H23): 90.9%
growth at 10 µM (OVCAR-4): 102%
growth at 10 µM (OVCAR-5): 106%
growth at 10 µM (MDA-MB-231): 87.6%
growth at 10 µM (SF-268): 96.4%
growth at 10 µM (M14): 114%
growth at 10 µM (HCT-15): 99.7%
growth at 10 µM (OVCAR-3): 105%
growth at 10 µM (K562): 85.8%
growth at 10 µM (SK-MEL-28): 108%
growth at 10 µM (UO-31): 86.9%
growth at 10 µM (ACHN): 108%
growth at 10 µM (HCT-116): 95.2%
growth at 10 µM (SW-620): 97.5%
growth at 10 µM (HOP-62): 111%
growth at 10 µM (SF-295): 98.3%
growth at 10 µM (DU-145): 99.5%
growth at 10 µM (U-251): 92.2%
growth at 10 µM (MDA-MB-468): 72.8%
growth at 10 µM (EKVX): 96.1%
growth at 10 µM (LOX IMVI): 102%
growth at 10 µM (COLO 205): 122%
growth at 10 µM (UACC-62): 82.4%
growth at 10 µM (PC-3): 91.7%
growth at 10 µM (UACC-257): 100%
inhibition of growth at 10 µM [1]: 3.91%
growth at 10 µM (OVCAR-8): 94.2%
growth at 10 µM (SK-OV-3): 104%
growth at 10 µM (KM12): 98.7%
growth at 10 µM (SK-MEL-2): 107%
growth at 10 µM (HT-29): 96.8%

CC(=O)c1ccccc1-c1ccc(-c2ccnc(NC(=O)Nc3cc(N4CCOCC4)cc(C(F)(F)F)c3)n2)cn1
growth at 10 µM (NCI-H322M): 90.1%
growth at 10 µM (T47D): 79.8%
growth at 10 µM (HL-60(TB)): 95.7%
growth at 10 µM (NCI-H226): 39.4%
growth at 10 µM (IGROV-1): 70.8%
growth at 10 µM (NCI-H23): 58.5%
growth at 10 µM (OVCAR-4): 27.5%
growth at 10 µM (OVCAR-5): 102%
growth at 10 µM (MDA-MB-231): 30.1%
growth at 10 µM (SF-268): 63.9%
growth at 10 µM (M14): 8.07%
growth at 10 µM (HCT-15): 84.2%
growth at 10 µM (OVCAR-3): 123%
growth at 10 µM (K562): 83.3%
growth at 10 µM (SK-MEL-28): -74.8%
growth at 10 µM (UO-31): 92.1%
growth at 10 µM (ACHN): 45.7%
growth at 10 µM (HCT-116): 63%
growth at 10 µM (SW-620): 90.5%
growth at 10 µM (HOP-62): 7.86%
growth at 10 µM (SF-295): 74.8%
growth at 10 µM (DU-145): 45.3%
growth at 10 µM (U-251): 56.4%
growth at 10 µM (MDA-MB-468): 82.1%
growth at 10 µM (EKVX): 88.2%
growth at 10 µM (LOX IMVI): 44.7%
growth at 10 µM (COLO 205): 85.7%
growth at 10 µM (UACC-62): 76%
growth at 10 µM (PC-3): 71.3%
growth at 10 µM (UACC-257): 65.1%
inhibition of growth at 10 µM [1]: 38.4%
growth at 10 µM (OVCAR-8): 43%
growth at 10 µM (SK-OV-3): 71.5%
growth at 10 µM (KM12): 90.4%
growth at 10 µM (SK-MEL-2): 60.8%
growth at 10 µM (HT-29): 33.1%
